{
  "source": "ChEMBL document CHEMBL3826885",
  "about": "“Similarities and differences in affinity and binding modes of tricyclic pyrimido- and pyrazinoxanthines at human and rat adenosine receptors” (Bioorg Med Chem, 2016)",
  "key": {"Adenosine receptor A1": {"molecular_target": "T1, Adenosine receptor A1 (Rattus norvegicus, UniProt P25099)", "T1 sequence (P25099 whole entry)": "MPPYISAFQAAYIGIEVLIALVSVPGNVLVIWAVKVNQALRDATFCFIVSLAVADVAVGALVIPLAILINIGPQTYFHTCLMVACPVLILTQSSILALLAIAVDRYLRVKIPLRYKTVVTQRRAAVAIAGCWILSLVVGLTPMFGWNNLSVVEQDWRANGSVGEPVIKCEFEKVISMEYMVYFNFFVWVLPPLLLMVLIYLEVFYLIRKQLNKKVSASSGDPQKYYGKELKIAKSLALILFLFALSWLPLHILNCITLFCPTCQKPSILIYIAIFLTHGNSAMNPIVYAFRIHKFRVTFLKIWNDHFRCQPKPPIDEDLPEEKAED", "test": "Displacement of [3H]CCPA from adenosine receptor A1 in rat brain cortical membranes", "format": "cell membranes", "procedure,_shortened": "(§1)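 Native rat receptors: A1 in brain cortical membranes with [3H]CCPA, A2A in brain striatal membranes, from frozen unstripped rat brains. Compounds were first screened at a single high concentration in three independent experiments.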"}, "Adenosine receptor A2a": {"molecular_target": "Adenosine receptor A2a (Rattus norvegicus, UniProt P30543)", "sequence (P30543 whole entry)": "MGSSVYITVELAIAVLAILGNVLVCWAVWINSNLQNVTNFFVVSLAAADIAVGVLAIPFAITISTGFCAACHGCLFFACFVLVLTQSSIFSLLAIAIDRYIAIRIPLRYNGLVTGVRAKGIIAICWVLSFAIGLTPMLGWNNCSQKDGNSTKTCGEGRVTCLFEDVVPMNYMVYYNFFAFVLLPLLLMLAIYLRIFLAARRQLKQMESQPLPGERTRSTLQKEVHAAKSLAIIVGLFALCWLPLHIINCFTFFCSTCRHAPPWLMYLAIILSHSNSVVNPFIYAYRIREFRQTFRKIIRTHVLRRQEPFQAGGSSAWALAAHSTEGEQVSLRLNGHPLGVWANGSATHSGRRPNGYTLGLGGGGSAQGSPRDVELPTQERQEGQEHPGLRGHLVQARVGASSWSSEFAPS", "test": "Displacement of [3H]MSX2 from adenosine receptor A2a in rat brain striatal membranes", "format": "cell membranes, Membrane", "procedure,_shortened": "as §1, with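 “experiments. Active compounds then had full inhibition curves over at least 3 orders of magnitude of concentration.” for “experiments.”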"}, "Adenosine receptor A2b": {"molecular_target": "T2, Adenosine receptor A2b (Homo sapiens, UniProt P29275)", "T2 sequence (P29275 whole entry)": "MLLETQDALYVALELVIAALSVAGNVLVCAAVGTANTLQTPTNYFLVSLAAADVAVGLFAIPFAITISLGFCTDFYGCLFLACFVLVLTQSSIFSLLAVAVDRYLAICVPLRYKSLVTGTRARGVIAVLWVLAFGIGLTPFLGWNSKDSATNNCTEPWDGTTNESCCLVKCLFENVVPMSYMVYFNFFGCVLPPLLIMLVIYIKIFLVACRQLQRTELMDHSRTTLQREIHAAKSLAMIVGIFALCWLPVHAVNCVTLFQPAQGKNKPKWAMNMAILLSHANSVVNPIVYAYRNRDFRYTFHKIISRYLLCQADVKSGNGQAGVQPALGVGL", "test": "Displacement of [3H]PSB-603 from recombinant human adenosine receptor A2b expressed in CHO cell membranes", "procedure,_shortened": "(§2)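 Membranes came from CHO cells expressing recombinant receptors (human A1, A2A, A2B, A3; rat A2B, A3). Radioligands were [3H]CCPA for A1 and [3H]PSB-11 or [3H]NECA for A3. A single high concentration was screened first, in three experiments for A1/A2A and two for A2B/A3.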"}, "[1]": {"molecular_target": "T3, Adenosine receptor A3 (Homo sapiens) (UniProt P0DMS8)", "T3 sequence (whole entry)": "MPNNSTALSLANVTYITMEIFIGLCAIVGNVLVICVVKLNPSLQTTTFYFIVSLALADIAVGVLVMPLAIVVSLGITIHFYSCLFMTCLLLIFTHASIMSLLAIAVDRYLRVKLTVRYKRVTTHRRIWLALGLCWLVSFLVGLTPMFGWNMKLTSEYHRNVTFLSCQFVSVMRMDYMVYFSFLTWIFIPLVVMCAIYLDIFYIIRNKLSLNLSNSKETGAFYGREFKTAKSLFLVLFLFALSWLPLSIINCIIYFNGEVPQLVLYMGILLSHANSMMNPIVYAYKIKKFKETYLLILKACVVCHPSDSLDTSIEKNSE", "test": "Displacement of [3H]PSB11 from recombinant human adenosine receptor A3 expressed in CHO cell membranes at 1 uM", "procedure,_shortened": "as §2, with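 “A2B/A3. Full inhibition curves spanning at least 3 log units were run for potent compounds.” for “A2B/A3.”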"}, "[2]": {"molecular_target": "T4, Adenosine receptor A1 (Rattus norvegicus) (UniProt P25099)", "T4 sequence (whole entry)": "T1 sequence (P25099 whole entry)", "test": "Displacement of [3H]CCPA from adenosine receptor A1 in rat brain cortical membranes at 10 uM", "format": "cell membranes", "details": "1 uM, in the assay text read “at 1 uM” for “at 10 uM”", "procedure,_shortened": "as §1, with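 “experiments. Active compounds then had full inhibition curves over at least 3 orders of magnitude of concentration.” for “experiments.”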"}, "[3]": {"molecular_target": "Adenosine receptor A2a (Rattus norvegicus) (UniProt P30543)", "sequence (P30543 whole entry)": "as the sequence (P30543 whole entry) above", "test": "Displacement of [3H]MSX2 from Adenosine receptor A2a in rat brain striatal membranes at 10 uM", "format": "cell membranes", "details": "Membrane", "procedure,_shortened": "as §1, with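 “experiments. Active compounds then had full inhibition curves over at least 3 orders of magnitude of concentration.” for “experiments.”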"}, "Adenosine receptor A3": {"molecular_target": "T5, Adenosine receptor A3 (Homo sapiens, UniProt P0DMS8)", "T5 sequence (P0DMS8 whole entry)": "T3 sequence (whole entry)", "test": "Displacement of [3H]PSB-11 from recombinant human adenosine receptor A3 expressed in CHO cell membranes"}},
  "data": [
    {"smiles": "Cn1c(=O)c2c(nc3n2CCN(CCc2ccc(O)cc2)C3)n(C)c1=O", "values": [
      {"measurement": "Ki", "setting": "Adenosine receptor A1", "result": "> 1000", "unit": "nM"},
      {"measurement": "Ki", "setting": "Adenosine receptor A2a", "result": "> 10000", "unit": "nM"},
      {"measurement": "Ki", "setting": "Adenosine receptor A2b", "result": "> 1000", "unit": "nM"},
      {"measurement": "inhibition", "setting": "[1]", "result": 3, "unit": "%"},
      {"measurement": "inhibition", "setting": "[2]", "result": 4, "unit": "%"},
      {"measurement": "inhibition", "setting": "[3]", "result": 35, "unit": "%"},
      {"measurement": "Ki", "setting": "Adenosine receptor A3", "result": "> 1000", "unit": "nM"}
    ]}
  ]
}
